For data set [1], the target named is T1, Undecaprenyl-diphosphatase (Escherichia coli (strain K12), UniProt P60932).
T1 sequence (P60932 whole entry): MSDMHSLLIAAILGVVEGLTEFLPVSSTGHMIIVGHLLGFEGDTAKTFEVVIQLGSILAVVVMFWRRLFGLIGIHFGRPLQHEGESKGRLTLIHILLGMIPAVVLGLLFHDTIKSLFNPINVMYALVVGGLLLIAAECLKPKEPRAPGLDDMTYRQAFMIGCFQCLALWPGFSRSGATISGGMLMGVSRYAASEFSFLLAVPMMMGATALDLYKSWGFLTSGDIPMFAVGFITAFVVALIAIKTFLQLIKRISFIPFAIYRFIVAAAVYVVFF
Nature of the data set: Inhibition of Escherichia coli UPPP expressed in Escherichia coli C41(DE3) using FPP as substrate preincubated for 15 mins followed by substrate addition measured after 20 mins by malachite green assay.

In data set [2] the test system is Staphylococcus aureus. Description: Ratio of MBC to MIC for vancomycin-resistant Staphylococcus aureus VRS12. It counts as functional. The essentials: (§1)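 MBC/MIC ratio. […] MBC by plating no-growth wells onto tryptic soy agar at 37 °C for at least 18 h; taken as the concentration giving 99.9% growth inhibition.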
Data set [3] relates to Staphylococcus aureus. Description: Antibacterial activity against methicillin-resistant Staphylococcus aureus USA300 after 20 hrs by broth microdilution assay. The following applies: USA300, 20 h. It counts as functional. The essentials: (§2)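 Broth microdilution per CLSI in cation-adjusted Mueller Hinton broth. Compounds serially diluted, in triplicate. Incubation at 37 °C for at least 20 hours. MIC taken as the lowest concentration with no visible bacterial growth.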
Background: Dilution methods test growth across graded concentrations, often in twofold steps.

Data set [4] relates to Staphylococcus aureus. Description: Antibacterial activity against vancomycin-resistant Staphylococcus aureus VRS11a after 20 hrs by broth microdilution assay. In kind it is functional. The essentials:
as §2

Data set [5] relates to Staphylococcus aureus. Nature of the data set: Potency index, ratio of vancomycin MIC to compound MIC for antibacterial activity against vancomycin-resistant Staphylococcus aureus VRS11a. In kind it is functional.
Data set [6] concerns Staphylococcus aureus. Description: Ratio of MBC to MIC for methicillin-resistant Staphylococcus aureus USA300. It counts as functional. The following applies: read-out: Ratio. The essentials: as §1
Data set [7] has as its system Staphylococcus aureus. Nature of the data set: Ratio of MBC to MIC for vancomycin-resistant Staphylococcus aureus VRS11a. It counts as functional. In outline: as §1
Data set [8] concerns Staphylococcus aureus. Description: Antibacterial activity against vancomycin-resistant Staphylococcus aureus VRS12 after 20 hrs by broth microdilution assay. It counts as functional. The note with it: VRS12, 20 h. The essentials: as §2
In data set [9] the test system is Staphylococcus aureus. Description: Antibacterial activity against methicillin-resistant Staphylococcus aureus NRS107 after 20 hrs by broth microdilution assay. In kind it is functional. The following applies: NRS107, 20 h. In outline: as §2
Data set [10] concerns Staphylococcus aureus. Nature of the data set: Antibacterial activity against methicillin-resistant Staphylococcus aureus NRS119 after 20 hrs by broth microdilution assay. It counts as functional. The note with it: NRS119, 20 h. In outline: as §2
The test system of another data set is J774. Description: Cytotoxicity against mouse J774 cells assessed as reduction in cell viability up to 16 ug/ml after 24 hrs by MTS assay. It counts as cell-based. The following applies: j774, 24 h. In outline:
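J774 murine macrophages were grown in DMEM with 10% FBS at 37 °C, 5% CO2. Compounds were tested at 8, 16 and 32 μg/mL in triplicate for 24 h, with a DMSO-matched control. MTS was added for 4 h and absorbance read at 490 nm. Viability is given as % of DMSO control (mean ± SD); Student t-test with Holm-Sidak test.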

Data set [11] relates to Staphylococcus aureus. Nature of the data set: Ratio of MBC to MIC for vancomycin-resistant Staphylococcus aureus VRS10. It counts as functional. In outline:
as §1

Data set [12] concerns Staphylococcus aureus. Nature of the data set: Bactericidal activity against methicillin resistant vancomycin-resistant Staphylococcus aureus VRS12 up to 18 hrs by broth microdilution assay. In kind it is functional. The following applies: VRS12, 18 h, read-out: MBC99.9. The essentials:
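MBC set up from the MIC plates. Aliquots from wells with no growth spotted onto tryptic soy agar and incubated at 37 °C for at least 18 hours. MBC taken as the lowest concentration giving 99.9% inhibition of bacterial growth.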

The test system of data set [13] is Staphylococcus aureus. Nature of the data set: Bactericidal activity against methicillin-resistant Staphylococcus aureus USA300 up to 18 hrs by broth microdilution assay. It counts as functional. The following applies: USA300, 18 h, read-out: MBC99.9.
Data set [14] relates to Staphylococcus aureus. Nature of the data set: Bactericidal activity against methicillin-resistant Staphylococcus aureus NRS119 up to 18 hrs by broth microdilution assay. In kind it is functional. The following applies: NRS119, 18 h, read-out: MBC99.9.
For data set [15], the system named is Staphylococcus aureus. Nature of the data set: Bactericidal activity against methicillin-resistant Staphylococcus aureus NRS107 up to 18 hrs by broth microdilution assay. In kind it is functional. The following applies: NRS107, 18 h, read-out: MBC99.9.
Data set [16] has as its system Staphylococcus aureus. Nature of the data set: Antibacterial activity against methicillin-resistant Staphylococcus aureus NRS123 (USA400) infected in mouse J774 cells at 16 ug/ml after 24 hrs. It counts as functional, organism-based. In outline: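 J774 macrophages grown in DMEM with 10% FBS at 37 °C, 5% CO2. Infected with USA400 at MOI ~100:1 for 1 h, then washed with gentamicin 50 μg/mL. Treated in triplicate wells for 24 h, washed with gentamicin again and lysed with 0.1% Triton X-100. Lysate plated on tryptic soy agar for 18–22 h; CFU/mL counted.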

Data set [17] in a line: Selectivity index, ratio of toxic concentration for human HRT18 cells to MIC for methicillin-resistant Staphylococcus aureus. In kind it is toxicity. The note with it: read-out: Selectivity Index.
The test system of data set [18] is Staphylococcus aureus. Description: Antibacterial activity against vancomycin-resistant Staphylococcus aureus VRS10 after 20 hrs by broth microdilution assay. It counts as functional. The note with it: VRS10, 20 h. The essentials: as §2
The test system of data set [19] is Staphylococcus aureus. Nature of the data set: Bactericidal activity against methicillin-resistant Staphylococcus aureus USA300 at 4 times MIC after 24 hrs by time kill assay. It counts as functional, organism-based.
Another data set concerns HRT-18 cell line. Nature of the data set: Cytotoxicity against human HRT18 cells assessed as reduction in cell viability up to 32 ug/ml after 2 hrs by MTS assay. It counts as cell-based. The following applies: hrt-18, 2 h.
Data set [20] has as its system Staphylococcus aureus. Nature of the data set: Potency index, ratio of vancomycin MIC to compound MIC for antibacterial activity against vancomycin-resistant Staphylococcus aureus VRS12. In kind it is functional.
For data set [21], the system named is Staphylococcus aureus. Nature of the data set: Ratio of MBC to MIC for methicillin-resistant Staphylococcus aureus NRS119. In kind it is functional. The essentials:
as §1

Data set [22] deals with Staphylococcus aureus. Nature of the data set: Bactericidal activity against methicillin-resistant Staphylococcus aureus NRS123 (USA400) at 4 times MIC after 24 hrs by time kill assay. It counts as functional, organism-based.
Data set [23] has as its system Staphylococcus aureus. Description: Potency index, ratio of vancomycin MIC to compound MIC for antibacterial activity against vancomycin-resistant Staphylococcus aureus VRS10. It counts as functional.
Data set [24] relates to Staphylococcus aureus. Nature of the data set: Bactericidal activity against methicillin resistant vancomycin-resistant Staphylococcus aureus VRS10 up to 18 hrs by broth microdilution assay. In kind it is functional. The following applies: VRS10, 18 h, read-out: MBC99.9.
The test system of data set [25] is Staphylococcus aureus. Description: Ratio of MBC to MIC for methicillin-resistant Staphylococcus aureus NRS107. It counts as functional. In outline: as §1

The structures appear in SMILES notation. In brackets after ≈: the same amount, converted by molar mass. Activity calls are given as the source filed them. The calls are words filed in the database; no cut-off is given here. Positions of bridges follow the written chain, without caps; N, C: chain ends. Non-standard residues stand in square brackets, D forms with d. Residues, ends and D or L forms follow the SMILES beside them. *: point of attachment. Ileψ(thiazoline)Cys = CC[C@H](C)[C@H](N)C1=N[C@H](C(=O)*)CS1; dOrn = NCCC[C@@H](N)C(=O)O

The IC50 is the point on the concentration scale where inhibition reaches its midpoint. Read a high IC50 as a need for much substance. On to `CC[C@H](C)[C@H](N)C1=N[C@H](C(=O)N[C@@H](CC(C)C)C(=O)N[C@H](CCC(=O)O)C(=O)N[C@H](C(=O)N[C@H]2CCCCNC(=O)[C@H](CC(N)=O)NC(=O)[C@@H](CC(=O)O)NC(=O)[C@H](Cc3cnc[nH]3)NC(=O)[C@@H](Cc3ccccc3)NC(=O)[C@H]([C@@H](C)CC)NC(=O)[C@@H](CCCN)NC2=O)[C@@H](C)CC)CS1` [BACITRACIN] ({Ileψ(thiazoline)Cys}-L[dE]IK[dOrn]I[dF]H[dD]N; lactam 4-C), for which, in [1], the concentration for half-maximal inhibition (IC50) turned out to be 5.6 µM.

By MIC is commonly meant the lowest concentration that inhibits growth of the organism. A lower MIC goes with inhibition by little substance. As for `CCCC#Cc1ccc(-c2nc(C)c(/C(C)=N/NC(=N)N)s2)cc1`, the Ratio entry was “<=3” with Staphylococcus aureus [2]; above 100 with Staphylococcus aureus [5]; 8 in the data set with Staphylococcus aureus [6]; “<=3” in the data set on Staphylococcus aureus [7]; “<=3” with Staphylococcus aureus [11]; 16 in the data set on Staphylococcus aureus [20]. For the same molecule, the values for the Ratio result with Staphylococcus aureus [21], with Staphylococcus aureus [23] and in the data set with Staphylococcus aureus [25] were “<=3”, above 100 and “<=3”, respectively. Also, the minimal inhibitory concentration (MIC) was 1 µg/mL (≈ 2.95 µM) with Staphylococcus aureus [3]; at most 0.5 µg/mL against Staphylococcus aureus [4]; 1 µg/mL (≈ 2.95 µM) with Staphylococcus aureus [8]; 1 µg/mL (≈ 2.95 µM) against Staphylococcus aureus [9]; 1 µg/mL (≈ 2.95 µM) against Staphylococcus aureus [10]; 1 µg/mL (≈ 2.95 µM) against Staphylococcus aureus [18]. Further, the Activity result with J774 and in the data set on HRT-18 cell line was “Non-Toxic” in each case. Also, the MBC in the data set with Staphylococcus aureus [12] is 1 µg/mL (≈ 2.95 µM); in the data set with Staphylococcus aureus [13], 8 µg/mL (≈ 23.6 µM); with Staphylococcus aureus [14] it was 1 µg/mL (≈ 2.95 µM); in the data set with Staphylococcus aureus [15] it was 1 µg/mL (≈ 2.95 µM); with Staphylococcus aureus [24] it was 2 µg/mL (≈ 5.89 µM). The outcome with Staphylococcus aureus [16], in the data set on Staphylococcus aureus [19] and in the data set with Staphylococcus aureus [22] was Active. Besides, the selectivity ratio in [17] lay in the range of 7 to 31.
